# Measured values as given in ChEMBL document CHEMBL1811898, “Discovery and structure-activity relationships of modified salicylanilides as cell permeable inhibitors of poly(ADP-ribose) glycohydrolase (PARG)” (J Med Chem, 2011).
# The source made the active and inactive calls. The rule behind the calls is not given here.
# Columns and labels:
# [1] = Inhibition of alcohol dehydrogenase
# [2] = target: T1, NAD-dependent protein deacetylase sirtuin-1 (Homo sapiens) (UniProt Q96EB6); assay: Inhibition of SIRT1
# T1 sequence (whole entry): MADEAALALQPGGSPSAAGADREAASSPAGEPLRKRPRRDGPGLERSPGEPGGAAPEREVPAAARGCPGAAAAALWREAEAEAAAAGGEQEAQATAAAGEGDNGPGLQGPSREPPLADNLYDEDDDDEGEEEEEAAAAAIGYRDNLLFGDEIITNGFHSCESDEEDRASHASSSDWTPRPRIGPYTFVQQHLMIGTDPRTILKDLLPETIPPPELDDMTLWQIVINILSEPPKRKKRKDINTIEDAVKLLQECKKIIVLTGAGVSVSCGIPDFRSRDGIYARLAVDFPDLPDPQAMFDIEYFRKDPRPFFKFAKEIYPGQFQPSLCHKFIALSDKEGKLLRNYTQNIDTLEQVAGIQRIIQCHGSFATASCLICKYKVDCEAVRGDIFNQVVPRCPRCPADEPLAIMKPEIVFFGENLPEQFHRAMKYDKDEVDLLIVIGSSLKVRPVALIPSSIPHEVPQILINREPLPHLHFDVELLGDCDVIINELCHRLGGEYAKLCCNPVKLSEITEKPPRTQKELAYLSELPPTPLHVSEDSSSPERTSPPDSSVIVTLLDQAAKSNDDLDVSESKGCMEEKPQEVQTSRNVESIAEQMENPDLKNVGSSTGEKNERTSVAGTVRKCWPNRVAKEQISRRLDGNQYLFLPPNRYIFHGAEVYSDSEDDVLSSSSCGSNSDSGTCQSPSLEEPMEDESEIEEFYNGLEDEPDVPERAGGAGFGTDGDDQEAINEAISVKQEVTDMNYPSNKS
# [3] = target: Poly [ADP-ribose] polymerase 1 (Homo sapiens, UniProt P09874); assay: Inhibition of PARP-1 using [32P]-NAD+ after 15 mins
# [4] = target: Poly(ADP-ribose) glycohydrolase (Homo sapiens) (UniProt Q86W56); assay: Inhibition of PARG using [alpha-32P]ADP-ribose polymers up to 500 uM after 5 mins by TRAP assay
# [5] = target: Poly(ADP-ribose) glycohydrolase (Homo sapiens) (UniProt Q86W56); assay: Inhibition of PARG using [alpha-32P]ADP-ribose polymers at 500 uM after 5 mins by TRAP assay
# [6] = target: PARP 1, 2 and 3 (Homo sapiens) (UniProt P09874+Q9Y6F1+Q9UGN5); assay: Inhibition of PARP in human SCC25 cells assessed as inhibition of MNNG-induced NAD(H) depletion at 1 mM preincubated for 5 mins before MNNG challenge measured after 30 mins; assay type: cell-based; details: SCC-25
# How it was run: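 SCC-25 cells (90% confluent, 35 mm dishes) pretreated 5 min with compound, then 5 μg/mL MNNG for 30 min; HClO4 extraction, KOH/KH2PO4 neutralization; NAD by enzymatic cycling (alcohol dehydrogenase, phenazine ethosulfate, MTT, 37°C 30 min), A570; normalized to cell protein.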
# [7] = target: Poly(ADP-ribose) glycohydrolase (Homo sapiens) (UniProt Q86W56); details: SCC-25, 1 mM
# [8] = target: Poly(ADP-ribose) glycohydrolase (Homo sapiens) (UniProt Q86W56); details: SCC-25, 1 mM; remark: listed apart in the source
# [9] = target: Poly(ADP-ribose) glycohydrolase (Homo sapiens) (UniProt Q86W56); details: SCC-25, 1 mM; remark: listed apart in the source
# [10] = target: Poly(ADP-ribose) glycohydrolase (Homo sapiens) (UniProt Q86W56); assay: Inhibition of PARG in human SCC25 cells assessed as inhibition of MNNG-induced poly(ADP-ribose) formation at 1 mM after 20 mins by chemiluminescent ELISA; assay type: cell-based; details: SCC-25
# How it was run: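 SCC-25 cells at 90% confluence in 35 mm dishes; 5 μg/mL MNNG used to induce PAR; lysed in buffer with 1% SDS; ADP-ribose polymers quantified by chemiluminescent ELISA (kit protocol, minor changes); PAR normalized to cell count.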
# [11] = Selectivity ratio of IC50 for PARP-1 to IC50 for PARG
# Sequence of Poly [ADP-ribose] polymerase 1 (P09874 whole entry): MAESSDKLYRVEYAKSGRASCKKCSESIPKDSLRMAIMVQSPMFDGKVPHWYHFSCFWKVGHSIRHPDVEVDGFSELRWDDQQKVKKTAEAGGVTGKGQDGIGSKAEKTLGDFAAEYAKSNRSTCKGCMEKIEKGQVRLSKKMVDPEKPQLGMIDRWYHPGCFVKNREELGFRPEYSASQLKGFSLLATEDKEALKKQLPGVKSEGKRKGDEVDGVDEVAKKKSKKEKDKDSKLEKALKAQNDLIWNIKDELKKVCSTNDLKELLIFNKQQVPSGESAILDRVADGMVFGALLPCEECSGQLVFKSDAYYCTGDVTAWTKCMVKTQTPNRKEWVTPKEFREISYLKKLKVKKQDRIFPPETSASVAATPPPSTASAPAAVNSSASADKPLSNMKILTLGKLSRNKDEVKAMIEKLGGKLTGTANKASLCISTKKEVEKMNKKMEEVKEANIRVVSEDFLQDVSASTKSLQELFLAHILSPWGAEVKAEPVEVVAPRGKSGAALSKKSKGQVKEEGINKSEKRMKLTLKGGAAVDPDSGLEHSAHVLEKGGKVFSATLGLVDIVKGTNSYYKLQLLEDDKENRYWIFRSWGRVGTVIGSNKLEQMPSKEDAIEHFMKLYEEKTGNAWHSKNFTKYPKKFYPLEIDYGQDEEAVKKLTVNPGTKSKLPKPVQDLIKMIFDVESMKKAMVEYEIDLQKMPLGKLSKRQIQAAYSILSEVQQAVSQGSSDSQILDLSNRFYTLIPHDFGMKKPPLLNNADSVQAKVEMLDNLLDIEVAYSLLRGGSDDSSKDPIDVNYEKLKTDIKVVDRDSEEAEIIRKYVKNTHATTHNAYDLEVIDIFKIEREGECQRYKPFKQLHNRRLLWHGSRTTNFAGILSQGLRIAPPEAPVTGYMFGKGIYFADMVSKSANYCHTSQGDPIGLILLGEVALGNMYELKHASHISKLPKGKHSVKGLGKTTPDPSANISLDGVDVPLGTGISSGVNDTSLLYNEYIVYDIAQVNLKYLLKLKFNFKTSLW
# Sequence of Poly(ADP-ribose) glycohydrolase (Homo sapiens) (Q86W56 whole entry, looked up): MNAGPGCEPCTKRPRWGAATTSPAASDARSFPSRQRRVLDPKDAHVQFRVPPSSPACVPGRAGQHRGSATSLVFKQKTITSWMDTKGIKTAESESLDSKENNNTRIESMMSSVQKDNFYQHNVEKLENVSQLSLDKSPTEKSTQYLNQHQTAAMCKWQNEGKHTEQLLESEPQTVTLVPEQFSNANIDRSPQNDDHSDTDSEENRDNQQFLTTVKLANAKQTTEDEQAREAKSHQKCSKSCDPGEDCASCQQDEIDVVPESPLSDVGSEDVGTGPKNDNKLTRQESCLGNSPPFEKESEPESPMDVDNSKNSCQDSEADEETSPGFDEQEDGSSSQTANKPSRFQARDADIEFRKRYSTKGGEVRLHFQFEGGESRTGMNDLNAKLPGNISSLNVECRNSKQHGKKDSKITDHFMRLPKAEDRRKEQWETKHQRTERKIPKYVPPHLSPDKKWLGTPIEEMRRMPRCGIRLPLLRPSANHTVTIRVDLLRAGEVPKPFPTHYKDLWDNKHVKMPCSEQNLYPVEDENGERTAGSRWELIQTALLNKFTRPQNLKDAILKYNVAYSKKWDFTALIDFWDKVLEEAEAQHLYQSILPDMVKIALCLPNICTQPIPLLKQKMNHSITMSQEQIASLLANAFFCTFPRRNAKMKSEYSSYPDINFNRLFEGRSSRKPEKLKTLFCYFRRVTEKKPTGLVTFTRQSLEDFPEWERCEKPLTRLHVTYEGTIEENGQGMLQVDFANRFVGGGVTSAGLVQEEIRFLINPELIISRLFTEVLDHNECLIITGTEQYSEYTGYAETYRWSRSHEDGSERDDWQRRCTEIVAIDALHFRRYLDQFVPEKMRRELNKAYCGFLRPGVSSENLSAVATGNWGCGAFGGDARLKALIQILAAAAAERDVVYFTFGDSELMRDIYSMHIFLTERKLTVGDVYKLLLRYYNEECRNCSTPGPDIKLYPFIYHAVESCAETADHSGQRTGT
SMILES,inhibition [1],inhibition [2],other results
O=C(Nc1ccc(Oc2ccc3ccccc3c2)c(C(F)(F)F)c1)c1cc(Cl)cc(Cl)c1O,inactive,inactive,–
Nc1ncnc2c1ncn2[C@@H]1O[C@H](CO[P@](=O)(O)O[P@@](=O)(O)OC[C@H]2NC[C@H](O)[C@@H]2O)[C@@H](O)[C@H]1O [ADENOSINE DIPHOSPHATE (HYDROXYMETHYL)PYRROLIDINEDIOL],–,–,IC50 [3]: > 1000 µM
COc1c(Cl)cc(Cl)cc1C(=O)Nc1ccc(Oc2ccc3ccccc3c2)c(Cl)c1,inactive,inactive,inhibition [4]: inactive
O=C(Nc1ccc(Oc2ccc3ccccc3c2)c(Cl)c1)c1ccccc1O,inactive,inactive,–
O=C(Nc1ccc(O)c(Cl)c1)c1cc(Cl)cc(Cl)c1O,inactive,inactive,inhibition [5]: < 10%
O=C(Nc1ccc(Cl)cc1)c1cc(Cl)cc(Cl)c1O,inactive,inactive,inhibition [6]: Active
NC(=O)c1cc(Cl)cc(Cl)c1O,inactive,inactive,inhibition [5]: < 10%; inhibition [6]: Active
O=C(Nc1ccc(Oc2ccc3ccccc3c2)c(Cl)c1)c1cc(Cl)cc(Cl)c1,inactive,inactive,inhibition [4]: inactive; inhibition [6]: Active
Cc1cc(NC(=O)c2cc(Cl)cc(Cl)c2O)ccc1Oc1ccc2ccccc2c1,inactive,inactive,–
O=C(Nc1ccc(Oc2ccccc2)c(Cl)c1)c1cc(Cl)cc(Cl)c1O,inactive,inactive,–
O=C(Nc1cccc(Cl)c1)c1cc(Cl)cc(Cl)c1O,inactive,inactive,IC50 [3]: 500 µM
Cc1ccc(NC(=O)c2cc(Cl)cc(Cl)c2O)cc1,inactive,inactive,inhibition [5]: 10%
O=C(Nc1ccc(Oc2ccc3ccccc3c2)c(Cl)c1)c1cc(Cl)cc(Cl)c1O,inactive,inactive,inhibition [7]: Active; inhibition [8]: Active; IC50 [3]: 120 µM; inhibition [6]: 40%; inhibition [9]: Active
Cc1cccc(NC(=O)c2cc(Cl)cc(Cl)c2O)c1,inactive,inactive,inhibition [5]: 10%
O=C(Nc1ccccc1)c1cc(Cl)cc(Cl)c1O,inactive,inactive,inhibition [5]: < 10%
O=C(Nc1cc(Cl)ccc1Oc1ccc2ccccc2c1Cl)c1cc(Cl)cc(Br)c1O,inactive,inactive,–
NC(=O)c1ccccc1 [BENZAMIDE],–,–,IC50 [3]: 5.4 µM; inhibition [10]: Active; inhibition [6]: Active
O=C(Nc1ccc(Oc2cc3ccccc3cc2Br)c(Cl)c1)c1cc(Cl)cc(Cl)c1O,inactive,inactive,IC50 [3]: 123 µM; Ratio IC50 [11]: 15
Oc1c(Cl)cc(Cl)cc1/C=N/c1ccc(Oc2ccc3ccccc3c2)c(Cl)c1,inactive,inactive,inhibition [4]: inactive
O=C(O)c1ccccc1C(=O)Nc1ccc(Oc2ccc3ccccc3c2)c(Cl)c1,inactive,inactive,IC50 [3]: 66 µM
Oc1c(Cl)cc(Cl)cc1CNc1ccc(Oc2ccc3ccccc3c2)c(Cl)c1,inactive,inactive,inhibition [4]: inactive
O=C(Nc1ccc(Oc2ccc3ccccc3c2)cc1)c1cc(Cl)cc(Cl)c1O,inactive,inactive,–
Cc1ccccc1NC(=O)c1cc(Cl)cc(Cl)c1O,inactive,inactive,inhibition [5]: 10%
CN(C(=O)c1cc(Cl)cc(Cl)c1O)c1ccc(Oc2ccc3ccccc3c2)c(Cl)c1,inactive,inactive,–
O=C(Nc1ccccc1Cl)c1cc(Cl)cc(Cl)c1O,inactive,inactive,inhibition [5]: 10%; IC50 [3]: 500 µM
O=C(Nc1ccc(Oc2ccc3ccccc3c2)c(F)c1)c1cc(Cl)cc(Cl)c1O,inactive,inactive,–
Cc1ccc(Oc2ccc(NC(=O)c3cc(Cl)cc(Cl)c3O)cc2Cl)cc1,inactive,inactive,–
Cc1ccc(C(C)C)c(Br)c1Oc1ccc(Cl)cc1NC(=O)c1cc(Cl)cc(Br)c1O,inactive,inactive,IC50 [3]: 78 µM
O=C(Nc1ccc(Oc2ccc3ccccc3c2)c(Cl)c1)c1cccc(Cl)c1O,inactive,inactive,–
O=C(Nc1ccc(Oc2ccc3ccccc3c2)c(Cl)c1)c1cc(Cl)ccc1O,inactive,inactive,–
